# Results: ChEMBL document CHEMBL5058577, “EUbOPEN Chemogenomics Library 2 (Multiplex)” (2022)
# System: U2OS
# Assay: Multiplex assay against U2OS
# Type: toxicity, cell-based
# Conditions: human
# In short: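 Phenotypes for tubulin, mitochondrial mass and membrane permeability are expressed as per cents of healthy-nucleus cells. Cells were stained live at seeding with Hoechst33342, BioTracker Green Microtubule Cytoskeleton Dye, MitoTracker Red and Annexin V Alexa Fluor 680, then imaged after compound addition on a CQ1 microscope at 37°C and 5% CO2. Machine-learning gating in CellPathfinder separated Hoechst high-intensity objects from normal cells, divided normal cells by nuclear state (healthy, pyknosed, fragmented) and divided pyknosed cells into mitotic or apoptotic.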
# [1] = 12 h, 1 µM, compound concentration 1 uM, replicate 1
# [2] = 12 h, 1 µM, compound concentration 1 uM, replicate 2
# [3] = 12 h, 10 µM, compound concentration 10 uM, replicate 1
# [4] = 12 h, 10 µM, compound concentration 10 uM, replicate 2
# [5] = 24 h, 1 µM, compound concentration 1 uM, replicate 1
# [6] = 24 h, 1 µM, compound concentration 1 uM, replicate 2
# [7] = 24 h, 10 µM, compound concentration 10 uM, replicate 1
# [8] = 24 h, 10 µM, compound concentration 10 uM, replicate 2
# [9] = 48 h, 1 µM, compound concentration 1 uM, replicate 1
# [10] = 48 h, 1 µM, compound concentration 1 uM, replicate 2
# [11] = 48 h, 10 µM, compound concentration 10 uM, replicate 1
# [12] = 48 h, 10 µM, compound concentration 10 uM, replicate 2
structure (smiles),measurement,setting,value
CC(C)(C)c1cc(NC(=O)Nc2ccc(-c3cn4c(n3)sc3cc(OCCN5CCOCC5)ccc34)cc2)no1 [QUIZARTINIB],Population Apoptotic (%),[1],48%
same,Population Fragmented Nuclei (%),[1],24%
same,Population Healthy Nuclei (%),[1],61%
same,Population Hoechst High Intensity Objects (%),[1],6%
same,Population Membrane Permeable-Phenotype (%),[1],13%
same,Population Mitochondria Different-Phenotype (%),[1],4%
same,Population Mitotic Cells (%),[1],51%
same,Population Normal (%),[1],93%
same,Population Pyknosed Nuclei (%),[1],14%
same,Population Tubulin-Different-Phenotype (%),[1],8%
same,Total Cell Count,[1],213
same,Population Apoptotic (%),[2],78%
same,Population Fragmented Nuclei (%),[2],17%
same,Population Healthy Nuclei (%),[2],70%
same,Population Hoechst High Intensity Objects (%),[2],1%
same,Population Membrane Permeable-Phenotype (%),[2],6%
same,Population Mitochondria Different-Phenotype (%),[2],6%
same,Population Mitotic Cells (%),[2],21%
same,Population Normal (%),[2],98%
same,Population Pyknosed Nuclei (%),[2],11%
same,Population Tubulin-Different-Phenotype (%),[2],4%
same,Total Cell Count,[2],119
same,Population Apoptotic (%),[3],58%
same,Population Fragmented Nuclei (%),[3],30%
same,Population Healthy Nuclei (%),[3],47%
same,Population Hoechst High Intensity Objects (%),[3],13%
same,Population Membrane Permeable-Phenotype (%),[3],85%
same,Population Mitochondria Different-Phenotype (%),[3],26%
same,Population Mitotic Cells (%),[3],41%
same,Population Normal (%),[3],86%
same,Population Pyknosed Nuclei (%),[3],21%
same,Population Tubulin-Different-Phenotype (%),[3],76%
same,Total Cell Count,[3],197
same,Population Apoptotic (%),[4],23%
same,Population Fragmented Nuclei (%),[4],11%
same,Population Healthy Nuclei (%),[4],65%
same,Population Hoechst High Intensity Objects (%),[4],6%
same,Population Membrane Permeable-Phenotype (%),[4],62%
same,Population Mitochondria Different-Phenotype (%),[4],33%
same,Population Mitotic Cells (%),[4],76%
same,Population Normal (%),[4],94%
same,Population Pyknosed Nuclei (%),[4],22%
same,Population Tubulin-Different-Phenotype (%),[4],54%
same,Total Cell Count,[4],100
same,Population Apoptotic (%),[5],57%
same,Population Fragmented Nuclei (%),[5],25%
same,Population Healthy Nuclei (%),[5],56%
same,Population Hoechst High Intensity Objects (%),[5],2%
same,Population Membrane Permeable-Phenotype (%),[5],15%
same,Population Mitochondria Different-Phenotype (%),[5],8%
same,Population Mitotic Cells (%),[5],42%
same,Population Normal (%),[5],97%
same,Population Pyknosed Nuclei (%),[5],17%
same,Population Tubulin-Different-Phenotype (%),[5],7%
same,Total Cell Count,[5],234
same,Population Apoptotic (%),[6],62%
same,Population Fragmented Nuclei (%),[6],15%
same,Population Healthy Nuclei (%),[6],72%
same,Population Hoechst High Intensity Objects (%),[6],0%
same,Population Membrane Permeable-Phenotype (%),[6],9%
same,Population Mitochondria Different-Phenotype (%),[6],4%
same,Population Mitotic Cells (%),[6],37%
same,Population Normal (%),[6],99%
same,Population Pyknosed Nuclei (%),[6],12%
same,Population Tubulin-Different-Phenotype (%),[6],5%
same,Total Cell Count,[6],134
same,Population Apoptotic (%),[7],63%
same,Population Fragmented Nuclei (%),[7],34%
same,Population Healthy Nuclei (%),[7],34%
same,Population Hoechst High Intensity Objects (%),[7],11%
same,Population Membrane Permeable-Phenotype (%),[7],55%
same,Population Mitochondria Different-Phenotype (%),[7],38%
same,Population Mitotic Cells (%),[7],36%
same,Population Normal (%),[7],88%
same,Population Pyknosed Nuclei (%),[7],30%
same,Population Tubulin-Different-Phenotype (%),[7],45%
same,Total Cell Count,[7],195
same,Population Apoptotic (%),[8],51%
same,Population Fragmented Nuclei (%),[8],10%
same,Population Healthy Nuclei (%),[8],58%
same,Population Hoechst High Intensity Objects (%),[8],2%
same,Population Membrane Permeable-Phenotype (%),[8],40%
same,Population Mitochondria Different-Phenotype (%),[8],32%
same,Population Mitotic Cells (%),[8],48%
same,Population Normal (%),[8],97%
same,Population Tubulin-Different-Phenotype (%),[8],30%
same,Total Cell Count,[8],96
same,Population Apoptotic (%),[9],60%
same,Population Fragmented Nuclei (%),[9],21%
same,Population Healthy Nuclei (%),[9],61%
same,Population Hoechst High Intensity Objects (%),[9],3%
same,Population Membrane Permeable-Phenotype (%),[9],7%
same,Population Mitochondria Different-Phenotype (%),[9],2%
same,Population Mitotic Cells (%),[9],39%
same,Population Normal (%),[9],96%
same,Population Pyknosed Nuclei (%),[9],16%
same,Population Tubulin-Different-Phenotype (%),[9],3%
same,Total Cell Count,[9],297
same,Population Apoptotic (%),[10],73%
same,Population Fragmented Nuclei (%),[10],16%
same,Population Healthy Nuclei (%),[10],72%
same,Population Hoechst High Intensity Objects (%),[10],2%
same,Population Membrane Permeable-Phenotype (%),[10],9%
same,Population Mitochondria Different-Phenotype (%),[10],7%
same,Population Mitotic Cells (%),[10],26%
same,Population Normal (%),[10],97%
same,Population Pyknosed Nuclei (%),[10],10%
same,Population Tubulin-Different-Phenotype (%),[10],6%
same,Total Cell Count,[10],180
same,Population Apoptotic (%),[11],72%
same,Population Fragmented Nuclei (%),[11],33%
same,Population Healthy Nuclei (%),[11],25%
same,Population Hoechst High Intensity Objects (%),[11],9%
same,Population Membrane Permeable-Phenotype (%),[11],41%
same,Population Mitochondria Different-Phenotype (%),[11],33%
same,Population Mitotic Cells (%),[11],27%
same,Population Normal (%),[11],90%
same,Population Pyknosed Nuclei (%),[11],40%
same,Population Tubulin-Different-Phenotype (%),[11],33%
same,Total Cell Count,[11],219
same,Population Apoptotic (%),[12],56%
same,Population Fragmented Nuclei (%),[12],19%
same,Population Healthy Nuclei (%),[12],48%
same,Population Hoechst High Intensity Objects (%),[12],5%
same,Population Membrane Permeable-Phenotype (%),[12],35%
same,Population Mitotic Cells (%),[12],43%
same,Population Normal (%),[12],94%
same,Population Pyknosed Nuclei (%),[12],32%
same,Population Tubulin-Different-Phenotype (%),[12],28%
same,Total Cell Count,[12],98
